These results are taken from ChEMBL document CHEMBL1155635, “New cytotoxic sesquiterpenes from the gorgonian Isis hippuris” (2000).

Holding throughout (format): functional
Assay [1] has as its system A549. The experiment in a line: Cytotoxicity against human A549 cells by MTT method. The note with it: read-out: ED50 (the source's name). An outline of the steps:
(§1)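 Modified MTT colorimetric assay. P-388 cells were a gift from an outside laboratory; A549 and HT-29 came from ATCC. Cells were treated at eight concentrations of pure compound, 50 to 5 × 10-6 µg/mL. Growth was expressed as percent of control incubations, run in triplicate. ED50 is the dose inhibiting cell growth by 50%.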

Assay [2] concerns P388. The experiment in a line: Cytotoxicity against mouse P388 cells by MTT method. The settings on record: for EC50: Mus musculus, P388, read-out: ED50 (the source's name). A digest of the protocol:
as §1

Assay [3] concerns HT-29. The assay is described as follows: Cytotoxicity against human HT29 cells by MTT method. The note with it: for EC50: Homo sapiens, HT-29, read-out: ED50 (the source's name). An outline of the steps:
as §1

≈ marks a conversion by molar mass, not a printed value. Where only a bound is given, the exact number is not on record here.

On to `C[C@@H]1CC(=O)[C@@]23[C@@H](C)C(C(=O)O)=C[C@]2(C)CC[C@@H]13` [SUBERGORGIC ACID], for which the EC50 in assay [1] is more than 50 µg/mL; in assay [2] it was 13.3 µg/mL (≈ 53.6 µM); in assay [3], more than 50 µg/mL.

For `C[C@H]1CC[C@H]2[C@@H]3CC(=O)[C@H](C)[C@@]13CC2(C)C` [SUBEROSANONE], the EC50 in assay [1] was 0.036 µg/mL (≈ 0.163 µM). The ED50 in assay [2] and in assay [3] was less than 5 ×10⁻⁶ ug/ml in each case.

For `C=C1[C@@H](OC(C)=O)C[C@H]2[C@@H]3CC[C@H](C)[C@]12CC3(C)C` [SUBEROSENOL A ACETATE], the EC50 in assay [1] stood at 0.08 µg/mL; in assay [2], 0.0076 µg/mL. This compound yielded an ED50 in assay [3] of 3.6 ×10⁻⁴ ug/ml.

With `C=C1[C@@H](O)C[C@H]2[C@@H]3CC[C@H](C)[C@]12CC3(C)C` [SUBEROSENOL A], in assay [1], the EC50 amounted to 0.0051 µg/mL (≈ 0.0231 µM). Further, the ED50 in assay [2] and in assay [3] was less than 5 ×10⁻⁶ ug/ml each time.

As to `C=C1[C@H](OC(C)=O)C[C@H]2[C@@H]3CC[C@H](C)[C@]12CC3(C)C` [SUBEROSENOL B ACETATE], the figures for the EC50 in assay [1], in assay [2] and in assay [3] were 0.36 µg/mL, 0.074 µg/mL and 0.005 µg/mL, respectively.

As to `C=C1[C@H](O)C[C@H]2[C@@H]3CC[C@H](C)[C@]12CC3(C)C` [SUBEROSENOL B], the EC50 in assay [1] was 0.2 µg/mL (≈ 0.908 µM); in assay [2], 3.4 µg/mL (≈ 15.4 µM); in assay [3], 2.1 µg/mL (≈ 9.53 µM).
